In the library only some 1.9% were active in any assay of this set; here they are far more common.
MT stabilize HCS – microtubule stabilization, imaging screen; HeLa tubulin immunostaining HCS, 24 h; share of cells brighter than vehicle mean+2SD; % tubulin-high responders, % at 10 µM; actives 0.83% (n = 200,000); AID 2205;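 active means plate Z-score above 3 for both tubulin-high and condensed-nucleus cell shares, with cell loss under 80%, at 10 µM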;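 further: anti alpha tubulin signal scored within the nucleus-defined area of each cell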
Insulin prom up – MIN6 insulin promoter up-regulation; MIN6 insulin promoter-GFP reporter, high-content imaging; hits give high values; actives 0.3% (n = 190,000); AID 1625; z-score at 5 µM;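 active means z-score above 3 at 5 µM with at least 500 cells counted in the well; inconclusive means wells under 500 cells, flagged as cytotoxic or low count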
b-catenin transl – modulators of beta-catenin nuclear translocation. HeLa beta-catenin nuclear translocation, immunofluorescence imaging. nuclear translocation activity, % at 5 µM. actives 0.3% (n = 190,000). AID 1665;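 active means nuclear translocation activity above 50% at 5 µM, with a well cell count of 50 or more; inconclusive means wells under 50 cells across six images, flagged as toxic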;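 further: per-cell ratio of nuclear to cytoplasmic median beta-catenin stain intensity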
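Test system: human HeLa cells, endogenous beta-catenin. Times: 24 h compound exposure, 37°C. Measured by: beta-catenin immunofluorescence imaging with DAPI.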
TbHK1 inh – T. brucei hexokinase 1 inhibition; recombinant TbHK1, G6PDH-coupled NADH A340; inhibition, % at 10 µM; actives 0.11% (n = 220,000); AID 1430;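 active means inhibition of 50% or more in the single-dose primary screen; inactive means inhibition below 50%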
Autophagy mod – autophagy modulation, high-content screen; AID 463193; actives 0.98% (n = 190,000); calls only at 10 µM (by protocol); MEF GFP-LC3 puncta imaging; test concentration mostly 10 µM;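 active means percentage of spot-positive cells more than 3 SD above its plate mean, without a fluorescence outlier flag or 80% toxicity; inconclusive means no clear call, values can overlap the other calls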
G6PDH counter – inhibits Leuconostoc G6PDH, counter-screen for TbHK1 inhibitors | AID 2516 | actives 7% (n = 210) | purified G6PDH, NADH absorbance, 1 h | shares compounds with TbHK1 inh | inhibition, % at 10 µM;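 active means at least 50% inhibition in the glucose-6-phosphate dehydrogenase coupled counterscreen; inconclusive means no clear call, values can overlap the other calls; inactive means inhibition below 50%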
TbHK1 rescreen – confirmation of Trypanosoma brucei hexokinase 1 inhibitors; AID 2560; recombinant TbHK1, G6PDH-coupled NADH A340 absorbance; inhibition, % at 10 µM; shares compounds with TbHK1 inh; actives 10% (n = 210);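 active means inhibition of at least 50% in both of the two screening runs; inconclusive means at least 50% in one run, below 50% in the other; inactive means inhibition below 50% in both runs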
A number is an active result; . = inactive; ? = inconclusive; / = no result shown; + = active, no number.

SMILES | MT stabilize HCS | Insulin prom up | b-catenin transl | TbHK1 inh | Autophagy mod | others
CN(C)c1ccc(N=Cc2c(O)n(CCC3=CCCCC3)c(=O)[nH]c2=O)cc1 | . | . | . | . | +
CCN(CC)c1ccc(N=Cc2c(O)n(-c3ccc(Cl)cc3)c(=O)[nH]c2=O)cc1 | . | . | . | . | +
O=c1[nH]c(=O)n(-c2ccc(F)cc2)c(O)c1C=Nc1ccccc1N1CCCC1 | . | 4.4 | / | . | .
O=C(c1ccc2c(c1)ncn2-c1ccc(F)cc1F)N1CCC2(CC1)OCCO2 | 21 | . | . | . | .
Cn1cccc1/C=C1/C(=O)NC(=S)N(Cc2ccc(F)cc2)C1=O | / | . | 54 | . | /
O=C1NC(=O)N(c2ccc(Br)cc2)C(=O)/C1=C/c1ccsc1 | . | . | . | . | +
CCOC(=O)C(NC(C)=O)C(OC(C)=O)c1cccc(N(CCCl)CCCl)c1 (centres undefined) | . | / | . | . | .
O=c1[nH]c2ccccc2o1 | . | . | . | . | .
CC(C)CCCn1c(O)c(/C=C2/C=CC=N2)c(=O)[nH]c1=O | 31 | . | . | . | .
CCOC(=O)N(c1ccccc1)P1(=S)OCC(C)O1 (centres undefined) | . | . | . | 53 | . | G6PDH counter=.;TbHK1 rescreen=.
Cc1ccc(C2(O)CC(C)N(C)CC2C)cc1 (centres undefined) | . | . | . | 53 | . | G6PDH counter=.;TbHK1 rescreen=.
Cc1nc2cc(C(=O)N3CCC4(CC3)OCCO4)ccc2n1-c1ccc(Br)cc1 | . | . | . | . | .
C=CCn1c(O)c(C=Nc2ccc(N(CC)CC)cc2)c(=O)[nH]c1=O | . | . | / | . | .
COc1ccc(-n2c(C)nc3cc(C(=O)N4CCC5(CC4)OCCO5)ccc32)cc1 | 24 | . | . | . | .
O=c1[nH]c(=O)n(CCC2=CCCCC2)c(O)c1/C=N/Nc1ccccc1 | . | . | . | . | .
CC1CCCC(C2(O)C(=O)Nc3ccccc32)C1=O (centres undefined) | . | 5.6 | . | . | .
COc1ccc(OC)c(-n2c(O)c(C=NCc3ccc4c(c3)OCO4)c(=O)[nH]c2=O)c1 | . | . | . | 55 | . | G6PDH counter=.;TbHK1 rescreen=.
CN(C)CP(=O)(O)CN(C)C=O | . | . | . | 51 | . | G6PDH counter=.;TbHK1 rescreen=.
Cn1cccc1/C=C1/C(=O)NC(=O)N(Cc2ccccc2)C1=O | . | . | 64 | . | .
Cc1ccc(-n2c(O)c(C=Nc3ccccc3N)c(=O)[nH]c2=O)cc1C | . | . | . | . | .
O=C1NC(=O)C2=Cc3ccc(O)cc3OC2(O)N1 (centres undefined) | . | . | . | . | .
CCN1CCN(Cc2ccc(C)cc2)CC1 | . | . | . | . | .
CC1=CC(=C2C(=O)NC(=S)NC2=O)C=C(C(F)(F)F)N1Cc1ccccc1 | 15 | . | . | . | +
CCC(=O)N1CC(=O)Nc2ccc(Br)cc2C1c1ccccc1 (centres undefined) | . | . | . | . | .
O=C1NC(=O)C(CCc2ccncc2)(CCc2ccccn2)C(=O)N1c1ccc(Br)cc1 (centres undefined) | 17 | . | . | . | .
SMILES | MT stabilize HCS | Insulin prom up | b-catenin transl | TbHK1 inh | Autophagy mod | others
CCc1ccccc1N1C(=O)/C(=C/c2ccc(N3CCN(C)CC3)o2)C(=O)NC1=S | . | 3.4 | / | . | .
O=[N+]([O-])c1ccc(NCc2ccccc2)c2nonc12 | . | 13 | . | . | .
CN(C)C(=S)SSC(=S)N(C)C | . | ? | . | . | +
CN(C)c1ccc(C=C2C(=O)NC(=S)NC2=O)cc1[N+](=O)[O-] | . | . | . | . | .
O=C(c1ccc(N2CCCCCC2)c([N+](=O)[O-])c1)N1CCC2(CC1)OCCO2 | / | . | . | . | .
CNC(=O)O/N=C(\C)Cc1nnn(-c2cc(C)on2)n1 | / | . | . | . | /
CP(=O)(O)CN1CCCCC1 | . | . | . | . | .
Cc1c2ccncc2c(C)c2c1[nH]c1ccccc12 | . | / | . | . | +
COP(=O)(C#Cc1ccccc1)C(O)c1ccc(Br)cc1 (centres undefined) | / | . | . | . | /
CCOC(=O)C1=CC(=C2C(=O)N(CC)C(=S)N(CC)C2=O)c2ccccc2O1 | . | . | . | . | .
COc1ccc(CCn2c(O)c(C=NCc3ccc4c(c3)OCO4)c(=O)[nH]c2=O)cc1OC | . | . | . | . | .
O=C1NC(=S)NC(=O)C1=Cc1cccc2cc3ccccc3cc12 | / | ? | 58 | . | /
CC1=CC(=C2C(=O)NC(=S)NC2=O)C=C(C(F)(F)F)N1CCc1ccccc1 | 25 | . | . | . | .
CCN(CC)c1ccc(N=Cc2c(O)n(-c3ccc(OC)cc3)c(=O)[nH]c2=O)cc1 | . | . | / | . | .
COc1ccc(C2=CC(c3ccc(OC)c(OC)c3)c3c(c4ccccc4oc3=O)O2)cc1OC (centres undefined) | / | . | 100 | . | /
CCN(CC)c1ccc(N=Cc2c(O)n(CCC3=CCCCC3)c(=O)[nH]c2=O)cc1 | . | . | . | . | +
Cn1cccc1/C=C1/C(=O)NC(=O)N(Cc2ccc(F)cc2)C1=O | / | / | . | . | /
O=C1NC(=O)N(c2ccc(F)cc2)C(=O)/C1=C/c1ccsc1 | . | . | . | . | .
CCCCCCOc1ccc(CN2CCN(C)CC2)cc1 | . | . | . | . | +
Cc1cc(C(=O)CS(=O)c2ccc(F)cc2)cc(C)c1OC(=O)N(C)C (centres undefined) | . | . | . | . | .
COc1ccc(NC(=O)c2cc([N+](=O)[O-])ccc2N2CCNCC2)cc1 | . | . | . | . | +
CC1=CC(=C2C(=O)NC(=O)NC2=O)C=C(C(F)(F)F)N1Cc1ccccc1 | . | . | . | . | .
NC(=O)Nc1ccc(C(=O)OCC(=O)Nc2ccc(Cl)cc2C(=O)c2ccccc2)cc1 | . | . | . | . | .
CCC(CO)(C(=O)OC1C[N+]2(C)CCC1CC2)c1ccccc1 (centres undefined) | . | . | . | . | .
Cc1cccc(-n2c(O)c(/C=C3/C(c4ccccc4)=Nc4ccccc43)c(=O)[nH]c2=O)c1 | / | . | 52 | . | /
SMILES | MT stabilize HCS | Insulin prom up | b-catenin transl | TbHK1 inh | Autophagy mod | others
Cn1cccc1/C=C1\C(=O)NC(=O)N(Cc2ccccc2)C1=O | / | . | 74 | . | /
Cc1ccc(C)c(NC(=S)NCCc2cnc[nH]2)c1 | / | . | . | . | /
CCOP(=O)(OCC)C1(O)C(=O)Nc2ccccc21 (centres undefined) | . | / | . | . | .
COc1ccc(C(O)c2ccccc2OP(=O)(N(C)C)N(C)C)cc1 (centres undefined) | . | . | . | . | .
Cc1ccc2c(c1)C1CN(C)CCC1N2C(=O)/C(C#N)=C/c1ccc2c(c1)OCO2 (centres undefined) | . | . | . | . | .
Cc1cccc(N2C(=O)/C(=C/c3ccc(N4CCN(C)CC4)o3)C(=O)NC2=S)c1C | . | . | . | . | .
CCOC(=O)N(c1ccccc1)P1(=S)OCCO1 | . | . | . | . | .
COc1cccc(NP(=O)(Oc2ccccc2)Oc2ccccc2)c1 | 18 | . | . | . | .
CN(C(=O)CNC(=O)OCc1ccccc1)c1ccc(Br)cc1C(=O)c1ccccc1Cl | . | . | 67 | . | .
COc1cccc(NP(=O)(Oc2ccccc2Cl)Oc2ccccc2Cl)c1 | . | . | . | . | .

Assay outcomes as filed in PubChem BioAssay.
